Assay results of several laboratories.
Target: Ribosomal protein S6 kinase beta-1 (RPS6KB1, Homo sapiens, UniProt P23443)

| Compound | observed | action | method | concentration | endpoint | value |
| --- | --- | --- | --- | --- | --- | --- |
| C#Cc1n[nH]c2c(-c3cn([C@@H](C)c4ccccn4)c(=O)[nH]c3=O)cc(F)cc12 | enzyme activity | inhibitor | – | 0.1 µM | inhibition | 10.2% |
| Cn1cc(-c2cc(F)cc(N3CCn4c(cc5c4CCCC5)C3=O)c2CO)cc(Nc2ccc(N3CCN(C4COC4)CC3)cn2)c1=O | enzyme activity | inhibitor | – | 0.1 µM | inhibition | 10% |
| Cc1nn(C)cc1-c1nc2c(N3CCN(Cc4ccc(Cl)cc4)CC3)c(Cl)cnc2[nH]1 | binding | – | competition with immobilised ligand | 1 µM | remaining binding | 92% |
| Cn1cncc1[C@@](O)(COc1ccc(C#N)cc1-c1ccc(OC(F)(F)F)cc1)c1ccc(C#N)cc1 | cell-free assay | – | competition with immobilised ligand | 1 µM | remaining binding | 94% |
| Nc1ncc(-c2nc(N3CCOCC3)nc(N3CCOCC3)n2)c(C(F)F)n1 | binding | – | competition with immobilised ligand | 10 µM | remaining binding | 76% |
| CC(C)(C)c1cc(C=C(C#N)C#N)cc(Br)c1O | enzyme activity | inhibitor | – | 0.5 µM | remaining activity | 91.3% |
| COc1cc(Nc2ncc(F)c(Nc3ccc4c(n3)NC(=O)C(C)(C)O4)n2)cc(OC)c1OC | binding | – | – | 10 µM | inhibition | 81% |
| Cn1cc(-c2cccc(N3CCc4c(sc5c4CC(C)(C)C5)C3=O)c2CO)cc(Nc2ccncn2)c1=O | enzyme activity | inhibitor | – | 1 µM | inhibition | 5% |
| C#Cc1n[nH]c2c(-c3cn([C@@H](C)c4ccccc4)c(=O)[nH]c3=O)cc(F)cc12 | enzyme activity | inhibitor | – | 0.1 µM | inhibition | 18.6% |
| N#CC1(c2ccccn2)CCN(Cc2cc(C(=O)O)c(=O)n3ccccc23)CC1 | cell-free assay | – | competition with immobilised ligand | 1 µM | remaining binding | 96% |
| O=c1[nH]c2ccccc2n1C1CCN(Cc2ccc(-c3[nH]c4cc5ncnc5cc4nc3-c3ccccc3)cc2)CC1 | cell-free assay | – | – | 0.5 µM | remaining signal | 101% |
| COc1ncccc1-c1cnn2ccc(N3CCN(C(=O)OC(C)C)CC3)nc12 | binding | – | competition with immobilised ligand | 1 µM | remaining binding | 100% |
